# Source: ChEMBL document CHEMBL1177669, “Synthesis and biological study of 3-(phenylsulfonyl)thieno[2,3-e][1,2,3]triazolo[1,5-a]pyrimidines as potent and selective serotonin 5-HT6 receptor antagonists” (Bioorg Med Chem, 2010)
# Columns and labels:
# [1] = biological target: T1, 5-hydroxytryptamine receptor 6 (Homo sapiens, UniProt P50406); test: Antagonist activity at human recombinant 5HT6 receptor expressed in HEK293 cells assessed as inhibition of serotonin-induced cAMP production; type: functional, cell-based
# T1 sequence (P50406 whole entry): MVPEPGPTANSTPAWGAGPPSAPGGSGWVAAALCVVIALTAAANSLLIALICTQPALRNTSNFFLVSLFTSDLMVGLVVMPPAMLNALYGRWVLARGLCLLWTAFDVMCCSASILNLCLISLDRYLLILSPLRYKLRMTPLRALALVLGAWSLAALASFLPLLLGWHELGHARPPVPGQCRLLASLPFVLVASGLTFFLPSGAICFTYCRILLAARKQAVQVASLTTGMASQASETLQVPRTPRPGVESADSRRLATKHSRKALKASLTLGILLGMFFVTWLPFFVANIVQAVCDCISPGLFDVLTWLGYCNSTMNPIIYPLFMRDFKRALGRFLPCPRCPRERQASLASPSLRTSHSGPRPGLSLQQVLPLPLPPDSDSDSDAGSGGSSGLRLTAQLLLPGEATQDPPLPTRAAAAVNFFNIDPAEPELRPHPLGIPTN
# Summary of the method: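 HEK293 cells stably expressing recombinant human 5-HT6R, stimulated with serotonin. cAMP from adenylyl cyclase measured by LANCE. Compounds screened at 5 and 10 μM. IC50 determined for compounds giving more than 50% inhibition of cAMP synthesis at 5 μM.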
# [2] = biological target: T1, 5-hydroxytryptamine receptor 6; test: Binding affinity to human recombinant 5HT6 receptor expressed in HEK293 cells by radioligand displacement assay; type: cell-based
# Summary of the method: (§1)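 Competitive radioligand binding at the 5-HT6 receptor, run by MDS Pharma Services as part of a serotonin receptor panel. IC50 and Ki values derived.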
# [3] = biological target: T1, 5-hydroxytryptamine receptor 6; test: Binding affinity to 5HT6 receptor; summary of the method: as §1
# [4] = biological target: T1, 5-hydroxytryptamine receptor 6; test: Displacement of radioligand from human recombinant 5HT6 receptor in competitive radioligand binding assay
structure (smiles),measurement,setting,value
O=S(=O)(c1ccccc1)c1nnn2c1nc(NC1CCCC1)c1sccc12,IC50,[1],140 nM
same,IC50,[2],11.9 nM
same,Ki,[2],5.5 nM
CCC(C)Nc1nc2c(S(=O)(=O)c3ccccc3)nnn2c2ccsc12 (centres undefined),IC50,[3],9.6 nM
CC(Nc1nc2c(S(=O)(=O)c3ccccc3)nnn2c2ccsc12)C12CC3CC(CC(C3)C1)C2 (centres undefined),IC50,[2],221 nM
same,Ki,[2],103 nM
O=S(=O)(c1ccccc1)c1nnn2c1nc(NCC1CCCO1)c1sccc12 (centres undefined),IC50,[1],63 nM
same,IC50,[2],17.5 nM
same,Ki,[2],8.1 nM
CN(C)CCN(C)c1nc2c(S(=O)(=O)c3ccccc3)nnn2c2ccsc12,IC50,[1],870 nM
same,IC50,[2],> 300 nM
CN(C)c1nc2c(S(=O)(=O)c3ccccc3)nnn2c2ccsc12,IC50,[4],> 300 nM
same,IC50,[2],> 30 nM
CC12CC3CC(C)(C1)CC(Nc1nc4c(S(=O)(=O)c5ccccc5)nnn4c4ccsc14)(C3)C2,IC50,[2],56.7 nM
same,Ki,[2],26.3 nM
O=S(=O)(c1ccccc1)c1nnn2c1nc(NCc1ccco1)c1sccc12,IC50,[1],40 nM
same,IC50,[2],6.1 nM
same,Ki,[2],2.8 nM
O=S(=O)(c1ccccc1)c1nnn2c1nc(NC1CCCCC1)c1sccc12,IC50,[1],200 nM
same,IC50,[2],6.9 nM
same,Ki,[2],3.2 nM
O=S(=O)(c1cccc(Cl)c1)c1nnn2c1nc(NCc1cccnc1)c1sccc12,IC50,[1],1250 nM
same,IC50,[2],31.7 nM
same,Ki,[2],14.7 nM
O=S(=O)(c1ccccc1)c1nnn2c1nc(N1CCCC1)c1sccc12,IC50,[2],188 nM
same,Ki,[2],87.5 nM
CC(C)Nc1nc2c(S(=O)(=O)c3ccccc3)nnn2c2ccsc12,IC50,[1],370 nM
same,IC50,[2],65 nM
same,Ki,[2],30.2 nM
Cc1ccc(C)c(S(=O)(=O)c2nnn3c2nc(N)c2sccc23)c1,IC50,[1],1220 nM
same,IC50,[2],99.1 nM
same,Ki,[2],46 nM
O=S(=O)(c1ccccc1)c1nnn2c1nc(NCc1cccs1)c1sccc12,IC50,[1],110 nM
same,IC50,[2],3.6 nM
same,Ki,[2],1.7 nM
CC(C)CCNc1nc2c(S(=O)(=O)c3ccc(Br)cc3)nnn2c2ccsc12,IC50,[2],34.3 nM
same,Ki,[2],15.9 nM
CN(C)CCNc1nc2c(S(=O)(=O)c3ccccc3)nnn2c2ccsc12,IC50,[2],> 300 nM
CN(Cc1cccnc1)c1nc2c(S(=O)(=O)c3ccccc3)nnn2c2ccsc12,IC50,[1],500 nM
same,IC50,[2],> 30 nM
CCc1ccc(S(=O)(=O)c2nnn3c2nc(NCCCOC)c2sccc23)cc1,IC50,[1],> 5000 nM
Cc1ccc(Nc2nc3c(S(=O)(=O)c4ccc(Br)cc4)nnn3c3ccsc23)cc1C,IC50,[1],1350 nM
Cc1cc(Cl)cc(Nc2nc3c(S(=O)(=O)c4ccc(C)c(C)c4)nnn3c3ccsc23)c1,IC50,[1],2260 nM
CC1CCCN(c2nc3c(S(=O)(=O)c4ccccc4)nnn3c3ccsc23)C1 (centres undefined),IC50,[1],2030 nM
O=S(=O)(c1ccc(Cl)cc1)c1nnn2c1nc(NC1CCCCC1)c1sccc12,IC50,[1],960 nM
Cc1ccc(C)c(S(=O)(=O)c2nnn3c2nc(NC(C)C)c2sccc23)c1,IC50,[1],350 nM
same,IC50,[2],28.3 nM
O=S(=O)(c1cccc(Cl)c1)c1nnn2c1nc(NCc1ccc(F)cc1)c1sccc12,IC50,[1],480 nM
Cc1ccc(C)c(S(=O)(=O)c2nnn3c2nc(NCCCc2ccccc2)c2sccc23)c1,IC50,[1],1220 nM
CC(C)CCNc1nc2c(S(=O)(=O)c3cccc(Cl)c3)nnn2c2ccsc12,IC50,[1],68 nM
Cc1ccc(Nc2nc3c(S(=O)(=O)c4cccc(Cl)c4)nnn3c3ccsc23)cc1,IC50,[1],1210 nM
CC(Nc1nc2c(S(=O)(=O)c3ccccc3)nnn2c2ccsc12)c1ccccc1 (centres undefined),IC50,[1],37 nM
CCN(Cc1ccccc1)c1nc2c(S(=O)(=O)c3ccc(C)cc3)nnn2c2ccsc12,IC50,[1],300 nM
O=S(=O)(c1cccc(Cl)c1)c1nnn2c1nc(Nc1ccc(F)cc1)c1sccc12,IC50,[1],2500 nM
CCN(Cc1ccccc1)c1nc2c(S(=O)(=O)c3ccc(Br)cc3)nnn2c2ccsc12,IC50,[1],580 nM
CCc1ccc(S(=O)(=O)c2nnn3c2nc(NC(C)C)c2sccc23)cc1,IC50,[1],1600 nM
COCCNc1nc2c(S(=O)(=O)c3ccc(C)c(C)c3)nnn2c2ccsc12,IC50,[1],1570 nM
O=S(=O)(c1ccccc1)c1nnn2c1nc(NCc1cccnc1)c1sccc12,IC50,[1],260 nM
same,IC50,[2],> 30 nM
Cc1ccc(S(=O)(=O)c2nnn3c2nc(NC2CCCCCC2)c2sccc23)cc1,IC50,[1],790 nM
CCCCNc1nc2c(S(=O)(=O)c3ccccc3)nnn2c2ccsc12,IC50,[1],69 nM
CCCCNc1nc2c(S(=O)(=O)c3ccc(C(C)C)cc3)nnn2c2ccsc12,IC50,[1],> 5000 nM
CCN(Cc1ccccc1)c1nc2c(S(=O)(=O)c3cc(C)ccc3C)nnn2c2ccsc12,IC50,[1],1100 nM
COc1cccc(CNc2nc3c(S(=O)(=O)c4ccccc4)nnn3c3ccsc23)c1,IC50,[1],1370 nM
Cc1ccc(S(=O)(=O)c2nnn3c2nc(Nc2cccc(F)c2)c2sccc23)cc1,IC50,[1],3810 nM
Cc1ccc(S(=O)(=O)c2nnn3c2nc(Nc2ccc(Cl)cc2)c2sccc23)cc1C,IC50,[1],1430 nM
O=S(=O)(c1ccccc1)c1nnn2c1nc(NCc1ccccc1Cl)c1sccc12,IC50,[1],32 nM
CN(Cc1ccccc1)c1nc2c(S(=O)(=O)c3ccc(Br)cc3)nnn2c2ccsc12,IC50,[1],1950 nM
O=S(=O)(c1cccc(Cl)c1)c1nnn2c1nc(NCC1CCCO1)c1sccc12 (centres undefined),IC50,[1],29 nM
Nc1nc2c(S(=O)(=O)c3cccc(Cl)c3)nnn2c2ccsc12,IC50,[1],690 nM
COCCCNc1nc2c(S(=O)(=O)c3ccc(C)c(C)c3)nnn2c2ccsc12,IC50,[1],2380 nM
Cc1cccc(Nc2nc3c(S(=O)(=O)c4ccc(Cl)cc4)nnn3c3ccsc23)c1C,IC50,[1],800 nM
O=S(=O)(c1cccc(Cl)c1)c1nnn2c1nc(N1CCCCCC1)c1sccc12,IC50,[1],1540 nM
COc1ccccc1CNc1nc2c(S(=O)(=O)c3ccc(C)cc3)nnn2c2ccsc12,IC50,[1],580 nM
O=S(=O)(c1ccccc1)c1nnn2c1nc(NCCc1ccccc1)c1sccc12,IC50,[1],1160 nM
Cc1cccc(Nc2nc3c(S(=O)(=O)c4ccc(C(C)C)cc4)nnn3c3ccsc23)c1,IC50,[1],590 nM
O=S(=O)(c1ccc(Br)cc1)c1nnn2c1nc(NCc1ccc3c(c1)OCO3)c1sccc12,IC50,[2],62.1 nM
same,Ki,[2],28.8 nM
O=S(=O)(c1ccccc1)c1nnn2c1nc(NCc1ccc3c(c1)OCO3)c1sccc12,IC50,[1],290 nM
CN(C)CCN(C)c1nc2c(S(=O)(=O)c3cccc(Cl)c3)nnn2c2ccsc12,IC50,[1],580 nM
O=S(=O)(c1ccccc1)c1nnn2c1nc(Nc1ccccc1)c1sccc12,IC50,[1],5000 nM
Cc1ccc(S(=O)(=O)c2nnn3c2nc(NCc2cccs2)c2sccc23)cc1,IC50,[1],220 nM
O=S(=O)(c1ccccc1)c1nnn2c1nc(NCc1ccccc1)c1sccc12,IC50,[1],59 nM
COc1ccccc1CNc1nc2c(S(=O)(=O)c3ccc(Br)cc3)nnn2c2ccsc12,IC50,[1],930 nM
